The source of these data is ChEMBL document CHEMBL3286281, “Amino derivatives of glycyrrhetinic acid as potential inhibitors of cholinesterases” (Bioorg Med Chem, 2014).

SMILES strings stand for the structures.

In test [1] the target is Acetylcholinesterase (Electrophorus electricus) (UniProt O42275). As to the kind of experiment: Inhibition of Electrophorus electricus AChE using acetylthiocholine iodide as substrate at 50 uM after 20 mins measured for 1 min interval for 30 mins by Ellman's method. The essentials: (§1)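 Ellman assay in 50 mM Tris-HCl pH 8.0. Enzyme was preincubated with DTNB (3 mM stock) and compound at 30 °C for 20 min. Reaction started with ATChI for AChE or BTChI for BChE. Absorbance at 415 nm was read at 30 °C every 1 min for 30 min. Triplicates.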
For orientation: DTNB colorimetry detects thiols as they appear.

Test [2] deals with Carbonic anhydrase 2 (Bos taurus) (UniProt P00921). As to the kind of experiment: Inhibition of bovine erythrocytes carbonic anhydrase 2 at 50 uM. Summed up:
(§2)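 Enzyme (bovine erythrocyte carbonic anhydrase II or Candida antarctica lipase) in 50 mM Tris-HCl pH 8.0 preincubated with compound for 20 min at 37 °C. Reaction started with 4-nitrophenyl acetate substrate. Absorbance at 415 nm followed each minute for 10 min at 37 °C, in duplicate. Relative inhibition taken as the slope ratio, compound over blank, over the linear range.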

The test system of test [3] is Candida antarctica. As to the kind of experiment: Inhibition of Candida antarctica lipase at 50 uM. The essentials:
as §2

Test [4] can be described thus: Cytotoxicity against mouse NIH/3T3 cells after 96 hrs by sulforhodamine-B assay. It is filed as cell-based. The following applies: NIH3T3, 96 h. The essentials: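 NIH 3T3 murine embryonic fibroblasts grown as monolayers in RPMI 1640 with 10% heat-inactivated FBS and penicillin/streptomycin, 37 °C, 5% CO2. Cells seeded, then exposed after 24 h to serial dilutions (0-30 μM) for 96 h, DMSO or DMF ≤0.5%. Fixed with 10% TCA at 4 °C, stained with 0.4% SRB, dye solubilized in 10 mM Tris base, absorbance read at 570 nm. Survival relative to untreated controls gave IC50. Triplicate.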
Background: The SRB assay estimates cell density from bound dye.

The next test concerns the target Acetylcholinesterase (Electrophorus electricus, UniProt O42275). Briefly: Inhibition of Electrophorus electricus AChE using acetylthiocholine iodide as substrate after 20 mins measured for 1 min interval for 30 mins by Ellman's method.
Test [5] deals with T1, Papain (Carica papaya) (UniProt P00784).
T1 sequence (whole entry): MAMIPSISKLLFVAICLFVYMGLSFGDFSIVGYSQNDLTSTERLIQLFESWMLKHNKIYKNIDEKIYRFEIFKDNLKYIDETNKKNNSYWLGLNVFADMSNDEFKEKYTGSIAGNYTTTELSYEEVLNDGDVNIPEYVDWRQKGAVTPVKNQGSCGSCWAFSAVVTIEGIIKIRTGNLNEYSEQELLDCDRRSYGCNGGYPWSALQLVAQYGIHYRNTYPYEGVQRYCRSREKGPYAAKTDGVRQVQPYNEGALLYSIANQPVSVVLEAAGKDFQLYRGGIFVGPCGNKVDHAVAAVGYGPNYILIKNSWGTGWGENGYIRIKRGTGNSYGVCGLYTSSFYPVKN
Briefly: Inhibition of Carica papaya papain at 50 uM. The essentials:
(§3)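 Carica papaya papain in 50 mM Tris-HCl pH 6.2 preincubated with compound for 20 min at 37 °C. Reaction started with 4-nitrophenyl acetate. Absorbance at 415 nm read each minute for 10 min at 37 °C, in duplicate. Relative inhibition calculated as the ratio of slopes, compound versus blank, over the linear range.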

A further test addresses Cholinesterase (Equus caballus, UniProt P81908). As to the kind of experiment: Inhibition of equine serum BChE using butyrylthiocholine iodide as substrate after 20 mins measured for 1 min interval for 30 mins by Ellman's method.
Test [6] can be described thus: Selectivity ratio of Ki for Electrophorus electricus AChE to Ki for equine serum BChE. Summed up: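 Ki from Ellman kinetics at pH 8.0 and 30 °C after 20 min enzyme–inhibitor–DTNB preincubation. Inhibitor at several concentrations plus a water blank; ATChI or BTChI at 0.9375, 0.625, 0.325 and 0.1875 mM. A415 read every 1 min for 30 min, in triplicate. Ki from Lineweaver-Burk, Dixon and Cornish-Bowden plots; F = Ki(AChE)/Ki(BChE).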

Test [7] has as its target Cholinesterase (Equus caballus) (UniProt P81908). As to the kind of experiment: Inhibition of equine serum BChE using butyrylthiocholine iodide as substrate at 50 uM after 20 mins measured for 1 min interval for 30 mins by Ellman's method. The essentials: as §1
The target of test [8] is Carbonic anhydrase 2 (Bos taurus) (UniProt P00921). Briefly: Inhibition of bovine erythrocytes carbonic anhydrase 2 at 10 uM. Summed up: as §2
The target of test [9] is Acetylcholinesterase (Electrophorus electricus) (UniProt O42275). As to the kind of experiment: Inhibition of Electrophorus electricus AChE using acetylthiocholine iodide as substrate at 10 uM after 20 mins measured for 1 min interval for 30 mins by Ellman's method. Summed up:
as §1

Test [10] concerns the target Cholinesterase (Equus caballus) (UniProt P81908). As to the kind of experiment: Inhibition of equine serum BChE using butyrylthiocholine iodide as substrate at 10 uM after 20 mins measured for 1 min interval for 30 mins by Ellman's method. The essentials: as §1
Test [11] relates to Candida antarctica. Briefly: Inhibition of Candida antarctica lipase at 10 uM. Summed up: as §2
Test [12] has as its target T1, Papain (Carica papaya). As to the kind of experiment: Inhibition of Carica papaya papain at 10 uM. The essentials: as §3

Sequence of Cholinesterase (Equus caballus) (P81908 whole entry): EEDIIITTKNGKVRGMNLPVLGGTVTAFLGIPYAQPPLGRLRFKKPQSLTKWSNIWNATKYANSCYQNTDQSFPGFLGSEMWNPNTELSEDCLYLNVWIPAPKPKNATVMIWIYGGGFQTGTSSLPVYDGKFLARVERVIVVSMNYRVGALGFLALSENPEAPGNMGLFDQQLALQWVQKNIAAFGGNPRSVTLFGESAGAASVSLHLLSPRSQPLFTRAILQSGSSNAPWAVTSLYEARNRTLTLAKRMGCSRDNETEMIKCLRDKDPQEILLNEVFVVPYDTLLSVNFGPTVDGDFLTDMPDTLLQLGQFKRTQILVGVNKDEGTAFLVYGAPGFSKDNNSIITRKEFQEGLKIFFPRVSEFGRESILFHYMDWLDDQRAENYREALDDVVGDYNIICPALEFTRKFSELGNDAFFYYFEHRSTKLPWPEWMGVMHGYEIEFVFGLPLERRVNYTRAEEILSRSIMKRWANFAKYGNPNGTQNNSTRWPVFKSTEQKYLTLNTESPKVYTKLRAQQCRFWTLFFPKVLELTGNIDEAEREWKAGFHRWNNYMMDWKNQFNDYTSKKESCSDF
Sequence of Cholinesterase (P81908 whole entry): as above
Sequence of Carbonic anhydrase 2 (Bos taurus) (P00921 2-260 limits assumed): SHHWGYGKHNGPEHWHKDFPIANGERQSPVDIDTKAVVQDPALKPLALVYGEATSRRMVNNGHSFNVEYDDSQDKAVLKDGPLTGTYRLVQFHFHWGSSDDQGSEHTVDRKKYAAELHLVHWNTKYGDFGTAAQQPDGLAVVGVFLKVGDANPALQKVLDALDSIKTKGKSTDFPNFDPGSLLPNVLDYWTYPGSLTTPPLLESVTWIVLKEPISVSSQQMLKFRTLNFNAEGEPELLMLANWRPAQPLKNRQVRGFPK
Sequence of Acetylcholinesterase (Electrophorus electricus) (O42275 24-633 limits assumed): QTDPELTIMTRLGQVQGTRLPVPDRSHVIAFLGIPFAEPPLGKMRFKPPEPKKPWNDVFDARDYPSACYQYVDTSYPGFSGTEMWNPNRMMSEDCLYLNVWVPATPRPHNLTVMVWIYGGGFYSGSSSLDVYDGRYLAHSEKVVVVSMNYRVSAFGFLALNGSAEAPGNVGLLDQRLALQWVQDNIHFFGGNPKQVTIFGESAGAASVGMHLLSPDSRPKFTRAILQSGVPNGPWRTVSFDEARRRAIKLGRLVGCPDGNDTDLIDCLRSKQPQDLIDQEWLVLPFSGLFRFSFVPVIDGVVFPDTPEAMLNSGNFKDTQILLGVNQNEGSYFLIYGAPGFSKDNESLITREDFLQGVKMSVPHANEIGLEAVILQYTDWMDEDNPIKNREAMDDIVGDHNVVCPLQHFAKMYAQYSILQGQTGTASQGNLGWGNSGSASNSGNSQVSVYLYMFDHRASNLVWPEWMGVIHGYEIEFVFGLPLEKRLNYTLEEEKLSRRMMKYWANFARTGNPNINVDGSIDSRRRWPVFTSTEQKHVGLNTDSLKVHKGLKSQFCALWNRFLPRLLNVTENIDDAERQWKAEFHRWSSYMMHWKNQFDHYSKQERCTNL
Sequence of Acetylcholinesterase (O42275 whole entry): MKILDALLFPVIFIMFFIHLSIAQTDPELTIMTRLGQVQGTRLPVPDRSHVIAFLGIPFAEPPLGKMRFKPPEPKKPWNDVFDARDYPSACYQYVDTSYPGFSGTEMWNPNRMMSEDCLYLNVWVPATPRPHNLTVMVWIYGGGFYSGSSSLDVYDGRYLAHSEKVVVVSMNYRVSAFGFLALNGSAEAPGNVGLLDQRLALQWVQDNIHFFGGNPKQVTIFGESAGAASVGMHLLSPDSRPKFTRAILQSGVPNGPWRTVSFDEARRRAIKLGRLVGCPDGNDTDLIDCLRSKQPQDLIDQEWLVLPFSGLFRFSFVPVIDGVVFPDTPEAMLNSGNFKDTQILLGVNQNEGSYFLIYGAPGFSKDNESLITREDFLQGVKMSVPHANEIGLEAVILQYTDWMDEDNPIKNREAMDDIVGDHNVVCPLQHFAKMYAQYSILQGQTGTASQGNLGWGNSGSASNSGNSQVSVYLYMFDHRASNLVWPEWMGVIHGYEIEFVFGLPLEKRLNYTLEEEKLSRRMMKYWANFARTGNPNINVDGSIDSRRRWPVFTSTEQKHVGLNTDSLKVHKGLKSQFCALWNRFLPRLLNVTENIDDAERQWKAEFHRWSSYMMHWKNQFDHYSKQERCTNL

What is called inhibition is the change of the read-out against control, counted positive when it falls. A higher inhibition goes with a strong effect. The IC50 is the concentration needed to halve the response being measured. Lower therefore signals higher potency. A word on the Ki: it is a dissociation constant, usually derived from enzyme kinetics or from competition with a known ligand. For `CC1(C)[C@@H](O)CC[C@]2(C)[C@H]3C(=O)C=C4[C@@H]5C[C@@](C)(C(=O)NCCCN)CC[C@]5(C)CC[C@@]4(C)[C@]3(C)CC[C@@H]12`, the inhibition in test [1] came to 35%; in [2], 0%; in the test on Candida antarctica [3], 51%; on Papain (Carica papaya) [5] it was 0%; in test [7], 79%. In [4], the IC50 was > 30 µM. Moreover, the Ki is > 100 µM on Acetylcholinesterase and 5.43 µM on Cholinesterase. Further, the Ratio Ki in [6] is > 18.4.
On to `COC(=O)[C@@]1(C)CC[C@]2(C)CC[C@]3(C)C(=CC(=O)[C@@H]4[C@@]5(C)CC[C@H](OC(=O)[C@@H](N)CCN)C(C)(C)[C@@H]5CC[C@]43C)[C@@H]2C1`, for which the inhibition was determined as 68% in [1]; 0% in test [2]; 38% in the test with Candida antarctica [3]; 0% on Papain (Carica papaya) [5]; 16% in test [7]. The same compound showed an IC50 in [4] of 3.05 µM. Besides, the Ki on Acetylcholinesterase was 18.7 µM; at Cholinesterase, > 100 µM. Further, in test [6], the Ratio Ki was < 0.19.
In the case of `CC1(C)[C@@H](O)CC[C@]2(C)[C@H]3C(=O)C=C4[C@@H]5C[C@@](C)(C(=O)OCCCCCCBr)CC[C@]5(C)CC[C@@]4(C)[C@]3(C)CC[C@@H]12`, the inhibition in [1] was 43%; in test [2], 0%; in the test with Candida antarctica [3], 45%; on Papain (Carica papaya) [5], 0%; in test [7] it was 30%. In addition, the IC50 in test [4] is > 30 µM. Also, the Ki on Acetylcholinesterase was 13 µM; at Cholinesterase, > 100 µM. For the same compound, the Ratio Ki in test [6] was < 0.13.
For the compound `CC1(C)[C@@H](O)CC[C@]2(C)[C@H]3C(=O)C=C4[C@@H]5C[C@@](C)(C(=O)On6nnc7ccccc76)CC[C@]5(C)CC[C@@]4(C)[C@]3(C)CC[C@@H]12`, the inhibition stood at 27% in test [8]; 49% in [9]; 68% in test [10]; 32% with Candida antarctica [11]; 0% on Papain (Carica papaya) [12]. In addition, in [4], the IC50 is > 30 µM. The Ki at Acetylcholinesterase is > 20 µM; on Cholinesterase, 9.81 µM. In test [6], the Ratio Ki was > 2.04.
Turning to `COC(=O)[C@@]1(C)CC[C@]2(C)CC[C@]3(C)C(=CC(=O)[C@@H]4[C@@]5(C)CC[C@H](OC(=O)[C@@H](N)CCC(=O)OCc6ccccc6)C(C)(C)[C@@H]5CC[C@]43C)[C@@H]2C1`, the inhibition in test [1] was determined as 58%; in test [2], 15%; in the test with Candida antarctica [3] it was 51%; against Papain (Carica papaya) [5] it was 0%; in test [7], 16%. In addition, the IC50 in test [4] is > 30 µM. For the same compound, the values for the Ki at Acetylcholinesterase and on Cholinesterase were 16.1 µM and > 100 µM, respectively. For the same compound, the Ratio Ki in test [6] is < 0.16.
